Legend:
Alpha1c = assay: PDSP radioligand binding, Alpha1c; details: 10 μM
MOR = MOR (Homo sapiens, UniProt P35372); assay: PDSP radioligand binding, MOR; details: 10 μM
5HT1e = 5HT1e (Homo sapiens, UniProt P28566); assay: PDSP radioligand binding, 5HT1e; details: 10 μM
NET = NET (Homo sapiens, UniProt P23975); assay: PDSP radioligand binding, NET
Alpha1d = Alpha1d (Homo sapiens, UniProt P25100); assay: PDSP radioligand binding, Alpha1d; details: 10 μM
[1] = system: mouse spared nerve injury (SNI) model; assay: Mechanical sensitivity; type: in vivo
Outline: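 Male C57Bl6/J mice with SNI (peroneal and tibial sciatic branches cut, sural spared), confirmed hypersensitive 2 weeks post-surgery and screened 21–60 days after SNI. Single intrathecal 10 μg in 5 μL saline (DMSO <5%, vehicle DMSO-matched). Blinded hindpaw von Frey, modified up–down, at set times. n = 4–11. Mean ± SEM; two-way ANOVA with Bonferroni. Repeat injections ≥14 days apart.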

σ2R/Tmem97 = biological target: T1, σ2R/Tmem97 (Rattus norvegicus, UniProt Q5U3Y7); assay: Sigma 2 receptor competition binding with [3H]-ditolylguanidine; details: σ2R from rat PC12 cells
T1 sequence (Q5U3Y7 1-176): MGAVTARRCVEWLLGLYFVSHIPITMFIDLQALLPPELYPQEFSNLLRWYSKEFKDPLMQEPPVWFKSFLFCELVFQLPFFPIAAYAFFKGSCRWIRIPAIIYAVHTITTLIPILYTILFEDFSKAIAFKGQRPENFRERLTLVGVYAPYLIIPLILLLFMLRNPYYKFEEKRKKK

A4B4 = A4B4 (Rattus norvegicus, UniProt P09483+P12392); assay: PDSP radioligand binding, A4B4; details: 10 μM
Chain of A4B4 (P09483 31-630): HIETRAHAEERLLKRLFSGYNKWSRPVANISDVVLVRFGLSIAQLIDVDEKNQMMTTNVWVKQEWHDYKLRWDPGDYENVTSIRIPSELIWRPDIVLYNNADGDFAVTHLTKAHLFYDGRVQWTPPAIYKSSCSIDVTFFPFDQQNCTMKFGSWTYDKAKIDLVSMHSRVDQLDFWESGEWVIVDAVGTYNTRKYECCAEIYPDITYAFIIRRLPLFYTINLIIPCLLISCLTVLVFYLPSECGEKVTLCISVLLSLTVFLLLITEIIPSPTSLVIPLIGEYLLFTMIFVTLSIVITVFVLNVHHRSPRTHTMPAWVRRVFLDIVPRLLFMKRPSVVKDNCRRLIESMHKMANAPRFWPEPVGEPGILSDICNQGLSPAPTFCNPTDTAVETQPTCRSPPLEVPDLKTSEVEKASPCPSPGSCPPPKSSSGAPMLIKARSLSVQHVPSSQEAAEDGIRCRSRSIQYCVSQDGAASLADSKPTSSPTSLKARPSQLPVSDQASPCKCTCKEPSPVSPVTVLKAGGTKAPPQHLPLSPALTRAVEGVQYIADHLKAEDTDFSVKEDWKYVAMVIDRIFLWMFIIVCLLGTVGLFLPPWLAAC
Chain of A4B4 (P12392 21-495): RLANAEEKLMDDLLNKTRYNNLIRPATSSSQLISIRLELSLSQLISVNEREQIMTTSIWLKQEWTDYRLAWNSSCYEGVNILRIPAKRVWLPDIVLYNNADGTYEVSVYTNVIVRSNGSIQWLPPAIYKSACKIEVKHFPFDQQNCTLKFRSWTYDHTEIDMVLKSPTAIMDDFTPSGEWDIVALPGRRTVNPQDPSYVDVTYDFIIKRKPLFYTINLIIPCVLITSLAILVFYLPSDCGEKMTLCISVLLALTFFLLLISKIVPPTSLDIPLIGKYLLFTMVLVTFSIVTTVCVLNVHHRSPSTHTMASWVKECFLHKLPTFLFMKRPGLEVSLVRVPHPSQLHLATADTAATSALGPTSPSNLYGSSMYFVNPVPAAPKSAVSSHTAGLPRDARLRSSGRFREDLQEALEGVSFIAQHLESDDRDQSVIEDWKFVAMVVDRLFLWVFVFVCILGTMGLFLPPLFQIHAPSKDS

D5 = D5 (Homo sapiens, UniProt P21918); assay: PDSP radioligand binding, D5; details: 10 μM
Chain of D5 (P21918 whole entry): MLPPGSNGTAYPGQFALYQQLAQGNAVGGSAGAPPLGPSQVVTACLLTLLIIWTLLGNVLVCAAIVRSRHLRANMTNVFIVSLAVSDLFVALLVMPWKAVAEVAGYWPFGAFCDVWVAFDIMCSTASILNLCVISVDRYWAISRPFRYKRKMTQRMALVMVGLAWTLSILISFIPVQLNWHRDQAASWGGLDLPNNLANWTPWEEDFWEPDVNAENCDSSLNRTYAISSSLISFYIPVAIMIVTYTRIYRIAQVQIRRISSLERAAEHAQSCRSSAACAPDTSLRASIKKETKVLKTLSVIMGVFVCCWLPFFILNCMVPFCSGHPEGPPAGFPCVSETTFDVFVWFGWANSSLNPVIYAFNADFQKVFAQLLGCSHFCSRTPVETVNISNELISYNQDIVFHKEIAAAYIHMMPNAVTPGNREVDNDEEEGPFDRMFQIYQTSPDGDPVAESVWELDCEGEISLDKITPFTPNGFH

H3 = H3 (Homo sapiens, UniProt Q9Y5N1); assay: PDSP radioligand binding, H3; details: 10 μM
Chain of H3 (Q9Y5N1 whole entry): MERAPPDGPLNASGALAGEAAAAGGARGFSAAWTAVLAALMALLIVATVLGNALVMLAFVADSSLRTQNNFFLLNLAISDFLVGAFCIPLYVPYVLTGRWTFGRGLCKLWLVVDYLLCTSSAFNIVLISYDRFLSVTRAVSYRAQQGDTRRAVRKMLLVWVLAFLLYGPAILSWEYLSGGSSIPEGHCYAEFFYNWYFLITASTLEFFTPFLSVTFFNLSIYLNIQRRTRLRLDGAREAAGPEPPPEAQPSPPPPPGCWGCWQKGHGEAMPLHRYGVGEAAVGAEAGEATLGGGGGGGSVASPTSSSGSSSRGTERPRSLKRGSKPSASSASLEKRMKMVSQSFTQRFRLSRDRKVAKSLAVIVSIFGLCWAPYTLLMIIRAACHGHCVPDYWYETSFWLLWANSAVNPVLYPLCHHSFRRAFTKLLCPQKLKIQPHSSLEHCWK

PBR = PBR (Rattus norvegicus, UniProt P16257); assay: PDSP radioligand binding, PBR; details: 10 μM
5HT2A = 5HT2A (Homo sapiens, UniProt P28223); assay: PDSP radioligand binding, 5HT2A; details: 10 μM
Chain of 5HT2A (P28223 whole entry): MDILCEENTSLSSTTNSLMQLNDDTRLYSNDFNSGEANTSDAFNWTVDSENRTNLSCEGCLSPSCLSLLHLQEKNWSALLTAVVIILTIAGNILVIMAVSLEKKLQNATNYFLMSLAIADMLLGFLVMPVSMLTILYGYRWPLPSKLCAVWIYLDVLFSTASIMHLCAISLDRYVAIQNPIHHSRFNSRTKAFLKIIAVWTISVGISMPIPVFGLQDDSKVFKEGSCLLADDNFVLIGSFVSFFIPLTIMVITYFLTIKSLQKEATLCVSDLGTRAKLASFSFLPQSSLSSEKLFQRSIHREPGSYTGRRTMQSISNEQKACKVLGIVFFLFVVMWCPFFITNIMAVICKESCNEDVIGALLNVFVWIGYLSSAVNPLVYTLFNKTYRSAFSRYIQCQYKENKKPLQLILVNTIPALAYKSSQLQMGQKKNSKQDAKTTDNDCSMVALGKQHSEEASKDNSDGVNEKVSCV

M1 = M1 (Homo sapiens, UniProt P11229); assay: PDSP radioligand binding, M1; details: 10 μM
Chain of M1 (P11229 whole entry): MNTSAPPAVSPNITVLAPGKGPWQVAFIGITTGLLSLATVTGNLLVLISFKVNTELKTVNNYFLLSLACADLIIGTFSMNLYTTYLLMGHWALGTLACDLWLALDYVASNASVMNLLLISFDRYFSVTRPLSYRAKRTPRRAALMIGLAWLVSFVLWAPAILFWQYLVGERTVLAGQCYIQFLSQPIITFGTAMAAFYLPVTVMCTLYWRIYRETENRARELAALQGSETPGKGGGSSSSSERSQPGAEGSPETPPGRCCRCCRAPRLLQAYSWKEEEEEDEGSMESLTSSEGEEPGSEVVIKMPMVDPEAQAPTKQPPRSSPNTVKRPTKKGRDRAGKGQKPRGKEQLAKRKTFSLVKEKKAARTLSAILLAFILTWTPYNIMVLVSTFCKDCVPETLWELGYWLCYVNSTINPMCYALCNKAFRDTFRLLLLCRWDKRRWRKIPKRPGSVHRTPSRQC

GabaA = assay: PDSP radioligand binding, GabaA; details: 10 μM
M3 = M3 (Homo sapiens, UniProt P20309); assay: PDSP radioligand binding, M3; details: 10 μM
D3 = D3 (Homo sapiens, UniProt P35462); assay: PDSP radioligand binding, D3; details: 10 μM
Chain of D3 (P35462 whole entry): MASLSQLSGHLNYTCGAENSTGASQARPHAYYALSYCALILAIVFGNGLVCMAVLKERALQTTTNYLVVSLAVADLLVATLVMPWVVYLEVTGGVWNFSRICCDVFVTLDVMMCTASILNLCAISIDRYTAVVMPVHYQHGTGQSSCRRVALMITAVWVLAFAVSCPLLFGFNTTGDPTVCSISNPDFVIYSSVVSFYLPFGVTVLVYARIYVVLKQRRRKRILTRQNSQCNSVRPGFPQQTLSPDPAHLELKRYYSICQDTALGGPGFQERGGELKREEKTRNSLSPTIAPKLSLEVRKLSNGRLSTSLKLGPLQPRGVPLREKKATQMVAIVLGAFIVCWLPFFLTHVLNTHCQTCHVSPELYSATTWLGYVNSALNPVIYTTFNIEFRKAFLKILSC

Chain of Alpha1d (P25100 whole entry): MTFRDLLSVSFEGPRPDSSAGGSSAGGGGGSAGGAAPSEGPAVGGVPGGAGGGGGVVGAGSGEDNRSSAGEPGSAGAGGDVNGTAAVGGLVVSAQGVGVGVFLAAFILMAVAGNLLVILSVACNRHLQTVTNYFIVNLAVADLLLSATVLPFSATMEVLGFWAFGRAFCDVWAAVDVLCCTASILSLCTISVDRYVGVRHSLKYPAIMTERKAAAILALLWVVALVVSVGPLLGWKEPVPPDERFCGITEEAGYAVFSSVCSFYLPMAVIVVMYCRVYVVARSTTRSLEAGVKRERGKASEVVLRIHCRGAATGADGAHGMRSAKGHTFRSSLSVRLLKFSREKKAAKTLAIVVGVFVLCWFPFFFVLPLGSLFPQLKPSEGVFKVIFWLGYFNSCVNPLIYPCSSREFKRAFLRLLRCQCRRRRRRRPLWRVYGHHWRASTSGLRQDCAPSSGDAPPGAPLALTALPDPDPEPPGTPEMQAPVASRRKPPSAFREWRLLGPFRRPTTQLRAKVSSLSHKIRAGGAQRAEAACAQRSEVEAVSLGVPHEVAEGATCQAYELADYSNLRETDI
Chain of 5HT1e (P28566 whole entry): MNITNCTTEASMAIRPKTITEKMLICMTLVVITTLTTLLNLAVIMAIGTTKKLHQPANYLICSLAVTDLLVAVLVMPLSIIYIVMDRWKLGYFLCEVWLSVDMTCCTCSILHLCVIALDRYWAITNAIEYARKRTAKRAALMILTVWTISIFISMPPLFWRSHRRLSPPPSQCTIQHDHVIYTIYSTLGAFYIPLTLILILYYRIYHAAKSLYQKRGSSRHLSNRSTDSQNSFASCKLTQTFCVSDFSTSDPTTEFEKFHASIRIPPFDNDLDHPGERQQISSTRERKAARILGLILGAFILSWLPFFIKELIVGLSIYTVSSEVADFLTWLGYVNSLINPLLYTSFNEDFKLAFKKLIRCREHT
Chain of NET (P23975 whole entry): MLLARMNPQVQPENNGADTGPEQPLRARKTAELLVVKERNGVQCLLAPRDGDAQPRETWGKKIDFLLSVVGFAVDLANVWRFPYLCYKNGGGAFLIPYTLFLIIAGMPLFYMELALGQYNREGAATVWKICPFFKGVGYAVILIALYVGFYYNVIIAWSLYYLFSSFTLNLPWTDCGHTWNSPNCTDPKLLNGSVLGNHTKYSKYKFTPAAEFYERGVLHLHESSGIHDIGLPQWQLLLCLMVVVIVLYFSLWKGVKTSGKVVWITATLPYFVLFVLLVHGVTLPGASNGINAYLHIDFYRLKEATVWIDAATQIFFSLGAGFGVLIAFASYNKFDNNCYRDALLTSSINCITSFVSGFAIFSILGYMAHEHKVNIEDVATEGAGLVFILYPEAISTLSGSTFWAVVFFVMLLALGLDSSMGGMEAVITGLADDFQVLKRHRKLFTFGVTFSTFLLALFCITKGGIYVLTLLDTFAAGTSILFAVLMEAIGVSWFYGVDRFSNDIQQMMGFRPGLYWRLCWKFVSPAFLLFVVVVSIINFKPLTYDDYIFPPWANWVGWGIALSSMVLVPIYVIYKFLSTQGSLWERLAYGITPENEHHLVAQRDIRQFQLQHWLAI

With `OCCCN1CCCC2CC1c1cc(-c3ccc(C(F)(F)F)cc3)ccc12` (racemic) [UKH-1114, (±)-9-(4-(Trifluoromethyl)phenyl)-3,4,5,6-tetrahydro-1,6-methanobenzo[c]azocin-2(1H)-yl)propan-1-ol] the “inhibition of radioligand binding (Ki column, footnote a)” value (from here on “inhibition of radioligand binding”) (Alpha1c) was “^a (<50% inhibition of radioligand binding at 10 μM)”, the “inhibition of radioligand binding” value (MOR) was “^a (<50% inhibition of radioligand binding at 10 μM)” and the “inhibition of radioligand binding” value (5HT1e) was “^a (<50% inhibition of radioligand binding at 10 μM)”. For the same compound, the Ki (NET) was 1050 nM, the “inhibition of radioligand binding” value (Alpha1d) was “^a (<50% inhibition of radioligand binding at 10 μM)” and the “time of peak relief of mechanical hypersensitivity after dosing” value ([1]; IT) was 48 h. The “effect on SNI-induced mechanical hypersensitivity” value ([1]; single IT injection, 10 μg, vs vehicle) was “significant antimechanical hypersensitivity effects at either 24 or 48 h”, the “affinity at σ2R/Tmem97 (in words)” value (σ2R/Tmem97) was “high affinity” and the “inhibition of radioligand binding” value (A4B4) was “^a (<50% inhibition of radioligand binding at 10 μM)”. The “inhibition of radioligand binding” value (D5) was “^a (<50% inhibition of radioligand binding at 10 μM)”, the “inhibition of radioligand binding” value (H3) was “^a (<50% inhibition of radioligand binding at 10 μM)” and the “inhibition of radioligand binding” value (PBR) was “^a (<50% inhibition of radioligand binding at 10 μM)”. For the same compound, the “inhibition of radioligand binding” value (5HT2A) was “^a (<50% inhibition of radioligand binding at 10 μM)”, the “inhibition of radioligand binding” value (M1) was “^a (<50% inhibition of radioligand binding at 10 μM)” and the “inhibition of radioligand binding” value (GabaA) was “^a (<50% inhibition of radioligand binding at 10 μM)”. The “inhibition of radioligand binding” value (M3) was “^a (<50% inhibition of radioligand binding at 10 μM)” and the “inhibition of radioligand binding” value (D3) was “^a (<50% inhibition of radioligand binding at 10 μM)”.

Reference: article PMC5715471 (ACS chemical neuroscience, 2017)
